Only some compounds are listed: those with a hit (about 3.7% of all), similar ones and a draw of the others.
Kir21 inh: inhibitors of mouse Kir2.1 inward-rectifier potassium channel | B-score at 10 µM | P35561 | 310,000 compounds, 0.85% hits | HEK293-Kir2.1, FluxOR thallium flux fluorescence; active compounds read low;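 active means fluorescence ratio B-score at or below minus 3 SD of library scores, with starting-brightness B-score within 2 SD, cut at about -4.2 in these data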;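 further: channel flux triggered by added potassium and thallium sulfate stimulus; B-score of peak minus minimum fluorescence over baseline after thallium stimulus; more negative B-score means stronger Kir2.1 block with less thallium influx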
KCNK9 inh: inhibitors of human KCNK9 two-pore domain potassium channel | Q9NPC2 | HEK293 KCNK9, FluxOR thallium flux fluorescence; active compounds read low | B-score at 10 µM | 310,000 compounds, 1.2% hits | AID 488922;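 active means ratio B-score over 3 SD below the library mean, with starting fluorescence within 5 SD of its mean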;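 further: negative B-score means less thallium flux so channel inhibition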
Target sequence (Q9NPC2 whole entry, looked up, the tested form may be a part): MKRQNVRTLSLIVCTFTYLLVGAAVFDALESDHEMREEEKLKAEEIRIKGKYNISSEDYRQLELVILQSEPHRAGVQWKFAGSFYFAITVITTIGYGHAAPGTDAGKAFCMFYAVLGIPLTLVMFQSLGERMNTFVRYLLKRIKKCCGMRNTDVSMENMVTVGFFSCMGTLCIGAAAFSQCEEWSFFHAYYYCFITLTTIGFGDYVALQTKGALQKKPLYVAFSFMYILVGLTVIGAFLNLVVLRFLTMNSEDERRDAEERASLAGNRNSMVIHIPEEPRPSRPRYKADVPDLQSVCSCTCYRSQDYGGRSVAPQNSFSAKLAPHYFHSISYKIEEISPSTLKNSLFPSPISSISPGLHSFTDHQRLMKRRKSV
hERG rescue: compounds protecting human hERG from proarrhythmic drug block. Q12809. CHO-hERG, FluxOR thallium flux, dofetilide IC70 present. activation (rescue from dofetilide block), less the hit threshold, % at 10 µM. 310,000 compounds, 0.51% hits. AID 1511;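 active means activation above the mean of controls blocked by dofetilide plus 5 SD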;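 further: thallium influx through hERG after potassium depolarization seen as dye fluorescence rise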
KCNK3 inh: human KCNK3 channel inhibition, primary screen; CHO-KCNK3 thallium flux, FluxOR fluorescence; active compounds read low; B-score at 10 µM; 340,000 compounds, 0.84% hits; AID 602410;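 active means B-score under library mean minus 4 SD, starting fluorescence ratio at most library mean plus 5 SD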;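 further: more negative B-score means stronger inhibition of thallium flux through KCNK3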
KCNQ1 act: potentiators or activators of human KCNQ1 potassium channel; P51787; CHO-K1 KCNQ1, thallium flux FluxOR fluorescence; active compounds read high; B-score at 10 µM; 310,000 compounds, 0.35% hits; AID 2648;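 active means fluorescence ratio B-score, a plate-corrected score, at least three library SD, with initial intensity B-score within 5 SD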
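Assay system: CHO-K1 cells stably expressing KCNQ1. Medium: assay buffer for compound exposure, DMSO matched across wells. Timing: 37 °C overnight plating, 90-min dark dye load, 20-min compound pretreatment. Signal: kinetic FluxOR fluorescence, 10 s baseline plus 110 s post-stimulus.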
KCNQ1 block: human KCNQ1 channel inhibition; CHO-K1 KCNQ1, FluxOR thallium flux fluorescence; active compounds read high; B-score at 10 µM; 310,000 compounds, 1.3% hits; AID 2642;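 active means compounds whose thallium flux B-score, printed positive for inhibition, exceeds three library SD while starting fluorescence stays within three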;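 further: channel opened by potassium depolarization with thallium stimulus after 20 min compound exposure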
KCNK9 inh conf: human KCNK9 inhibitor confirmation; shares compounds with KCNK9 inh; HEK293 KCNK9 cells, FluxOR thallium flux fluorescence; inhibition, % at 10 µM; 4,900 compounds, 43% hits; AID 492992;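 active means thallium signal inhibited by more than 5 SD of the compound-free buffer control wells, on both duplicate plates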
Kir21 sel: tests whether KCNK9 modulators also affect mouse Kir2.1; shares compounds with KCNK9 inh; Kir2.1 cells, FluxOR thallium flux fluorescence; AID 492993; 4,900 compounds, 4% hits; inhibition, % at 10 µM;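 active means thallium signal drop more than 5 SD beyond the mean of the no-compound control wells, seen in both duplicate plates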;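 further: signal is fluorescence rise after thallium addition divided by baseline fluorescence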
KCNK9 uninduced: second check of KCNK9 modulator effects in non-induced HEK293 cells; shares compounds with KCNK9 inh; FluxOR thallium flux; inhibition, % at 10 µM; 4,900 compounds, 40% hits; AID 492997;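 active means thallium signal drop beyond 5 SD of the untreated control mean, on both duplicate plates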
Hits are given with their value; i = inactive; nt = no result given.

SMILES	Kir21 inh	KCNK9 inh	hERG rescue	KCNK3 inh	KCNQ1 act	KCNQ1 block	KCNK9 inh conf	Kir21 sel	KCNK9 uninduced
O=[N+]([O-])c1cc(/C=N/OCc2c(Cl)cccc2Cl)ccc1N1CCOCC1	i	i	i	i	i	i	i	i	i
N#CC1=C(N)OC2=C(CCc3ccccc32)C1c1ccccc1 (stereo not drawn)	i	-8.7	i	i	i	i	36%	i	40%
COc1ccc2c(c1)CCc1sc(NC(=O)c3ccco3)nc1-2	i	-8.4	i	i	i	i	26%	i	i
CCOC(=O)c1sc(-c2ccccc2)cc1NC(=O)Nc1ccccc1	i	i	i	i	i	i	i	i	i
CC(=O)c1cccc(CN2CCCCC2C(=O)Nc2ccc(Oc3ccccc3)nc2)c1 (stereo not drawn)	i	i	i	i	i	i	nt	nt	nt
COc1cccc(CNC(=O)c2cc(S(=O)(=O)N3CCOCC3)ccc2N2CCCC2)c1	nt	nt	nt	i	nt	nt	nt	nt	nt
O=C(N/N=C/c1ccc2c(c1)OCO2)C1CC1	i	i	i	i	i	i	nt	nt	nt
COc1ccc(/C=C2\SC(=O)N(CC(=O)Nc3ccccc3O)C2=O)cc1OC	i	i	i	i	i	i	nt	nt	nt
Cn1cc(/C=C2\SC(=S)N(NC(=O)c3cccc(Cl)c3)C2=O)c2ccccc21	nt	nt	nt	i	nt	nt	nt	nt	nt
O=C(Nc1ccc(CN2CCCCC2)cc1)c1cc(Br)ccc1Cl	i	-8.53	i	i	i	i	30.5%	i	37.0%
Cc1ccc(S(=O)(=O)N(C)C)cc1NC(=O)COC(=O)CCC1CCCCC1	i	i	i	i	i	i	nt	nt	nt
COc1ccc(Br)cc1CNC(=O)C1CCCN(S(=O)(=O)N2CC(C)CC(C)C2)C1 (stereo not drawn)	i	-8.48	i	i	i	i	i	i	i
O=C(COC(=O)c1cccc(C(F)(F)F)c1)NC(=O)NC1CCCC1	nt	nt	nt	i	nt	nt	nt	nt	nt
CCOc1ccccc1N1CCN(C(=O)c2cc3cc(OC)ccc3[nH]2)CC1	i	i	i	i	i	i	i	i	i
O=c1[nH]nc(SCc2ccccc2)n1C1CC2C=CC1C2 (stereo not drawn)	i	i	i	i	i	i	nt	nt	nt
CCOc1cc(/C=N/NC(=O)c2cc(-c3cccc(OC)c3)nc3ccccc23)ccc1O	i	i	i	i	i	i	nt	nt	nt
Oc1ccc(Br)cc1-c1nc2cnccn2c1NC1CCCCC1	i	-9.4	i	i	i	i	i	i	30%
COc1cc(NS(=O)(=O)c2ccc(NC(=S)NC(=O)c3sc4ccccc4c3Cl)cc2)nc(OC)n1	i	i	i	i	i	i	i	i	i
CN(C)S(=O)(=O)c1ccc(C(=O)OCC(=O)Nc2ccc3c(c2)OCO3)cc1	nt	nt	nt	i	nt	nt	nt	nt	nt
CCCCNS(=O)(=O)NC(=O)C1=C(N2CCCC2)COC1=O	nt	nt	nt	i	nt	nt	nt	nt	nt
O=C(O)c1cccc(-n2sc3ccccc3c2=O)c1	nt	nt	nt	i	nt	nt	nt	nt	nt
COc1ccc(/C=C/C(=O)Nc2ccccc2C(=O)NCC(c2ccc(OC)cc2)N(C)C)cc1 (stereo not drawn)	i	i	i	i	i	i	nt	nt	nt
COc1ccccc1OCCOCCOc1c(C)cc(C)cc1Br	i	i	i	i	i	i	i	i	i
CCCC(=NCCc1c(C)[nH]c2ccccc12)C1=C(O)CC(c2ccccc2)CC1=O (stereo not drawn)	i	i	i	i	i	i	i	i	i
Cc1cc(=O)[nH]c(SCC(=O)N2CCC(Cc3ccccc3)CC2)n1	i	i	i	i	i	i	nt	nt	nt
SMILES	Kir21 inh	KCNK9 inh	hERG rescue	KCNK3 inh	KCNQ1 act	KCNQ1 block	KCNK9 inh conf	Kir21 sel	KCNK9 uninduced
O=C(O)CCCC(=O)N1CC(=O)Nc2ccccc21	i	i	i	i	i	i	nt	nt	nt
CN(Cc1cccc(Cl)c1Cl)C(=O)c1cccc(S(=O)(=O)N2CCN(Cc3ccccc3)CC2)c1	i	i	i	i	i	i	i	i	i
O=C(NC(c1ccccc1)c1c(O)ccc2ccccc12)c1ccccc1Cl (stereo not drawn)	i	-10.1	i	-9.42	i	i	i	i	44.0%
CCCCCCCCC[n+]1cccc2c3ccccc3ccc21	-10	-17	i	i	i	i	70%	90%	30%
CCOC(=O)C1=C(C)N=c2s/c(=C\c3ccc(OCC(=O)O)cc3)c(=O)n2C1c1ccccc1 (stereo not drawn)	i	i	i	i	i	i	i	i	i
COc1cccc(C2c3[nH]c4ccccc4c3CCN2Cc2cccn2-c2ncccn2)c1 (stereo not drawn)	i	-8.3	i	i	i	i	40%	i	48%
O=C1NC2(CCCCC2)C(=O)N1c1cccc(Cl)c1	i	i	i	i	i	i	nt	nt	nt
CCCc1ccc(C(=O)CN2C(=O)C(=O)N(C3CCCC3)C2=O)cc1	nt	nt	nt	i	nt	nt	nt	nt	nt
COC(=O)c1c[nH]c2c1-c1cc(C(=O)OCc3ccccc3)n(S(=O)(=O)c3ccc(C)cc3)c1C(=O)C2=O	nt	nt	nt	i	nt	nt	nt	nt	nt
N#C/C(C(=O)Nc1ccc(Cl)cc1)=C(/S)Nc1ccccc1	i	i	i	i	i	i	i	i	i
COc1cccc(NC(=O)c2cccs2)c1	i	i	i	i	i	i	nt	nt	nt
O=C(CCN1CCN(S(=O)(=O)c2ccc(Cl)cc2)CC1)Nc1ccc(F)cc1	i	i	i	i	i	i	nt	nt	nt
CCC(C)C(NS(=O)(=O)c1ccc(C)cc1)C(=O)O (stereo not drawn)	i	i	i	i	i	i	nt	nt	nt
CSc1nnc(SCC2=NNC(=O)SC2)s1	i	i	i	i	i	i	nt	nt	nt
Cn1c(N)c(C(=O)c2ccc(Cl)cc2)c(=O)n(C)c1=O	i	i	i	i	i	i	nt	nt	nt
S=C(NCCc1ccccc1)N1CCN(Cc2ccc(Cl)c(Cl)c2)CC1	i	i	i	i	i	i	i	i	25.0%
Cc1oc(-c2cccc(Cl)c2)nc1CN1CCC(C(=O)NCc2ccco2)CC1	i	i	i	i	i	i	nt	nt	nt
COc1ccccc1N1CCN(C(=O)CSc2nc3ccccc3[nH]2)CC1	i	i	i	i	i	i	nt	nt	nt
CCn1c(SCc2ccc(Cl)cc2Cl)nc2nc3c(cc2c1=O)CCCC3	i	i	i	i	i	i	i	i	i
N#C/C(=C\c1ccc(Sc2nc3ccccc3[nH]2)o1)c1ccccc1	i	i	i	i	i	13	i	i	i
CCCCc1ccc(NC(=O)CSC2=NN3CCCC(=O)N=C3S2)cc1	i	i	i	i	i	i	nt	nt	nt
